Bioassay records: PubChem, several laboratories
MPTP inh = inhibitors of mitochondrial permeability transition pore. isolated mouse mitochondria, Ca2+ swelling absorbance, 30 min. inhibition, % at 10 µM. hit rate 1.4% among 360,000. AID 602449;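 active = inhibition of 50% or more, scaled per plate between neutral and stimulator controls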
OX1R antag-1 = antagonists of human orexin 1 receptor | CHO/OX1R cells, Fluo-8 calcium fluorescence, orexin A | hit rate 0.43% among 330,000 | inhibition, % at 5 µM;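 active = inhibition above its plate's threshold, mean inhibition of all tested compounds on the plate plus 3 SD, cut at about 37% in these data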
CHO parental Ca = counter-screen for OX1R antagonists: effect in parental CHO cells. AID 463079. inhibition, % at 5.6 µM. hit rate 0.63% among 330,000. parental CHO-K1, ATP-induced calcium, Fluo-8 fluorescence;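 active = inhibition above that plate's mean sample inhibition plus 3 SD, cut at about 26% in these data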
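Assay system – parental CHO cells · Reagent – ATP stimulus · Detection – intracellular calcium via Fluo-8 no-wash fluorescent dye · Evaluation – percent inhibition of ATP-evoked calcium rise, normalized to controls · Controls – ATP wells versus no-ATP DMSO wells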
GPR7 antagonist = human neuropeptides B/W receptor 1 antagonism | P48145 | GPR7-expressing cells, fluorescence antagonist assay | inhibition, % at 4.4 µM | hit rate 1.1% among 290,000 | AID 1861; in the data active = inhibition above about 16%, passing the limit was not always enough;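 note: cells stimulated with the agonist NPW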
Target sequence (P48145 whole entry, looked up): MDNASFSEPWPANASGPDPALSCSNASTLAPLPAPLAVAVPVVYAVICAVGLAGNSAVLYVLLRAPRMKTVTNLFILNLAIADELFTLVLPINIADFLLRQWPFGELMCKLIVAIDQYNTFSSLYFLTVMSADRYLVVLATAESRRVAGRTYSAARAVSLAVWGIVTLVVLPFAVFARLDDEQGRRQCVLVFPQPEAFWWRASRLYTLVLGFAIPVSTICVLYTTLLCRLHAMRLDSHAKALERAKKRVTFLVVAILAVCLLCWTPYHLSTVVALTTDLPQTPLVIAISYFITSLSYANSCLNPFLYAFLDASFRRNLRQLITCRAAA
OX1R antag-2 = antagonists of human orexin 1 receptor (OX1R). O43613. hit rate 1.8% among 330,000. inhibition, % at 6.6 µM. OX1R-expressing cells, FRET antagonist read-out. AID 485270; in the data active = inhibition mostly above about 38%, no sharp cut-off; inactive = mostly below about 40%
OX1R Fluo8 conf = OX1R (human) antagonism, confirmed | CHO/OX1R cells, orexin A calcium Fluo-8 fluorescence | shares compounds with OX1R antag-1 | inhibition, % at 5 µM | AID 492963 | hit rate 38% among 1,100; in the data active = inhibition above about 29%
CHO Ca triplic = counter-screen: parental CHO calcium response change, triplicate; shares compounds with OX1R antag-1; parental CHO-K1, ATP-induced calcium, Fluo-8 fluorescence; inhibition, % at 5.6 µM; hit rate 9.3% among 1,100; AID 492965;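 active = inhibition above a per-plate limit, the mean inhibition of that plate's test compounds plus 3 SD, cut at about 25% in these data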
OX1R HTRF confirm = confirmation of human orexin 1 receptor antagonists, HTRF format. shares compounds with OX1R antag-2. inhibition, % at 6.6 µM. hit rate 49% among 1,800. OX1R-expressing cells, HTRF antagonist assay; in the data active = inhibition above about 55%;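 note: CHO cells expressing OX1R stimulated with orexin A at about EC80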
CHO-K1 HTRF = signal in parental CHO-K1 cells, OX1R antagonist counter-screen; shares compounds with OX1R antag-2; HTRF counterscreen; inhibition, % at 6.6 µM; hit rate 48% among 1,800; AID 493232; in the data active = inhibition above about 17%
MPTP counter = membrane potential counter-screen of mitochondrial pore inhibitors; inhibition, % at 10 µM; hit rate 78% among 5,000; isolated mitochondria, Rhodamine 123 fluorescence; shares compounds with MPTP inh; in the data active = inhibition above about 22%
Hits are given with their value; . = inactive; / = no result shown. Shown are actives, neighbours in structure and some others; about 3.8% of the full set was active somewhere.

SMILES	MPTP inh	OX1R antag-1	CHO parental Ca	GPR7 antagonist	OX1R antag-2	OX1R Fluo8 conf	CHO Ca triplic	OX1R HTRF confirm	CHO-K1 HTRF	others
C=C(C)COc1ccc2c(C)c(CC(=O)OC)c(=O)oc2c1C	75	.	.	.	.	.	.	/	/	MPTP counter=59
O=C(Nc1ncn[nH]1)c1ccc(Cl)c(S(=O)(=O)N2CCCCCC2)c1	.	.	.	.	.	.	.	/	/
C(=C\c1ccccc1)/CN1CCN(c2ncnc3c2oc2ccccc23)CC1	95.0	48.1	.	.	.	.	56.6	/	/	MPTP counter=94.4
Cc1cc(NCCCN)nc(-c2ccccc2O)n1	.	.	.	.	55.2	.	.	.	.
COc1ccc(CN(C)c2ccc(S(=O)(=O)N3CCN(C)CC3)cc2[N+](=O)[O-])cc1OC	97	46	.	/	.	.	65	/	/	MPTP counter=99
CC(=O)NC(Cc1c[nH]c2ccccc12)C(=O)N/N=C/c1ccccc1 (configuration not stated)	.	64	.	.	73	36	.	72	.
Cc1cc(-c2ccc(N3CCOCC3)cc2)nc2ccccc12	.	.	.	.	91	54	.	93	.
COc1ccc2oc(C(=O)Nc3nc4ccccc4[nH]3)c(C)c2c1	.	.	.	.	53	.	.	.	.
CC(C)(C)N(NC(=O)Nc1ccc(Cl)c(Cl)c1)C(=O)c1ccccc1	104	73	.	.	.	.	.	/	/	MPTP counter=97
COc1ccc(NC(=O)c2cc([N+](=O)[O-])ccc2O)cc1	92	.	.	.	70	.	.	.	.	MPTP counter=95
COC(=O)c1cc(NC(=O)c2cc(-c3ccccc3Cl)oc2C(F)(F)F)ccc1N1CCOCC1	.	.	.	.	.	/	/	/	/
Cc1ccc(C(=O)Nc2ccc(Br)c(C(F)(F)F)c2)cc1	94.1	.	.	.	50.7	.	.	.	.	MPTP counter=83.0
O=C(CCCN1C(=O)/C(=C\c2ccco2)SC1=S)Nc1ccc2ccccc2c1	.	45	.	.	85	42	.	89	.
NS(=O)(=O)c1ccc(CCNC(=O)c2cc3ccccc3oc2=O)cc1	.	.	.	.	.	/	/	/	/
Cc1cc(C)c(O)c(-c2cc(C(=O)Nc3c(C)n(C)n(-c4ccccc4)c3=O)[nH]n2)c1	.	.	.	.	.	/	/	/	/
CCCc1ccc(C(=O)NC(=O)c2ccccc2O)cc1	59	.	.	.	.	.	73	/	/	MPTP counter=91
COC(=O)C1=C(C)N(Cc2ccccc2)C(=NCc2cccc(Cl)c2)N[C@H]1c1cccc(F)c1	85.7	60.7	.	/	.	51.3	.	/	/	MPTP counter=.
COc1ccc(CCC(=O)NCc2ccccc2OC)cc1	.	.	.	.	.	.	.	/	/
COc1ccc(OC)c(NC(=O)CC2SC(=Nc3ccccc3)N(CCc3ccccn3)C2=O)c1 (configuration not stated)	.	.	.	.	.	/	/	/	/
CCN1CCN(c2nc(Nc3ccc(NC(C)=O)cc3)nc(Nc3ccc(NC(C)=O)cc3)n2)CC1	.	.	.	.	.	/	/	/	/
CC1=CC(c2ccc(Cl)cc2)n2nc(NC(=O)CCC(=O)O)nc2N1 (configuration not stated)	.	.	.	.	.	/	/	/	/
Cc1ccc(NC(=O)COC(=O)[C@@H]2CC(O)CN2S(=O)(=O)c2ccc3c(c2)OCCO3)cc1 (some centres not stated)	.	.	.	/	.	/	/	/	/
O=C(Nc1ccc([N+](=O)[O-])cc1)Nc1ccc2c(c1)OCCO2	94.9	.	.	.	.	.	.	/	/	MPTP counter=89.8
Cc1ccccc1OCCC(=O)Nc1cccc(S(=O)(=O)Nc2ccccc2Cl)c1	77	45	.	.	.	.	.	/	/	MPTP counter=75
Cc1cccc(OCC(=O)Nc2ccncc2)c1C	82.1	.	.	.	.	.	51.1	/	/	MPTP counter=86.6
Cc1ccc(NC(=S)NCc2ccc(F)cc2)cc1	.	.	.	/	.	/	/	/	/
